Laboratory results as given in ChEMBL document CHEMBL4184298, “Development of Potent Inhibitors of Receptor Tyrosine Kinases by Ligand-Based Drug Design and Target-Biased Phenotypic Screening” (J Med Chem, 2018).
Activity calls are given as the source filed them. No cut-off for these calls is given here.

Tests used:
[1] = biological target: Receptor-type tyrosine-protein kinase FLT3 (Homo sapiens, UniProt P36888, D835Y); assay: Inhibition of human partial length FLT3 D835Y mutant (Q580 to Y969 residues) expressed in bacterial expression system using poly [Glu, Try] 4:1 as substrate in presence of [gamma-33P]ATP
Method in brief: (§1)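 Recombinant kinase assays were run radiometrically by an outside contract service. Activity was read as 33P incorporation into each kinase's substrate and expressed relative to a DMSO control.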

[2] = biological target: ALK tyrosine kinase receptor (Homo sapiens, UniProt Q9UM73); assay: Inhibition of wild-type human partial length ALK (I1088 to E1409 residues) expressed in mammalian expression system using poly [Glu, Try] 4:1 as substrate in presence of [gamma-33P]ATP
Method in brief: (§2)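 Radiometric assay on recombinant kinase: ³³P incorporation into the kinase substrate was measured and activity was expressed relative to a DMSO control.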

Aurora kinase B = Aurora kinase B (Homo sapiens, UniProt Q96GD4); assay: Inhibition of wild-type human partial length AURKB (D25 to A303 residues) expressed in mammalian expression system using poly [Glu, Try] 4:1 as substrate in presence of [gamma-33P]ATP; method in brief: as §2
[3] = biological target: Epidermal growth factor receptor (Homo sapiens, UniProt P00533); assay: Inhibition of wild-type human partial length EGFR (R669 to V1011 residues) expressed in bacterial expression system using poly [Glu, Try] 4:1 as substrate in presence of [gamma-33P]ATP; method in brief: as §2
MV4-11 = assay: Antiproliferative activity against human MV4-11 cells after 5 days by PrestoBlue assay; type: functional, cell-based
[4] = biological target: Receptor-type tyrosine-protein kinase FLT3 (Homo sapiens, UniProt P36888, ITD); assay: Inhibition of human partial length FLT3 ITD mutant expressed in bacterial expression system using poly [Glu, Try] 4:1 as substrate in presence of [gamma-33P]ATP; method in brief: as §1
[5] = biological target: Platelet-derived growth factor receptor alpha (Homo sapiens, UniProt P16234); assay: Inhibition of wild-type human partial length PDGFRA (V575 to D1002 residues) expressed in mammalian expression system using poly [Glu, Try] 4:1 as substrate in presence of [gamma-33P]ATP; method in brief: as §2
[6] = Selectivity ratio of EC50 for human AXL-negative BT474 cells to EC50 for mouse AXL-positive breast cancer cells; type: functional
Method in brief: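 AXL− BT474 and AXL+ cells were each dosed with 8-point half-log series (0.03–100 μM) and read by PrestoBlue at day 5 (n = 2). EC50s were fitted for each line, and the ratio is EC50(AXL−)/EC50(AXL+).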

BT-474 = assay: Antiproliferative activity against human AXL-negative BT474 cells after 5 days by PrestoBlue assay; type: functional, cell-based; conditions: BT-474, 120 h
Method in brief: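 8-point half-log dose–response, 0.03–100 μM. Cell viability read with PrestoBlue reagent at day 5. EC50 calculated from the curves. SD from n = 2. Screened alongside an AXL+ line, with foretinib as the positive control.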

Epidermal growth factor receptor, sequence (P00533 whole entry, the tested form may be a part): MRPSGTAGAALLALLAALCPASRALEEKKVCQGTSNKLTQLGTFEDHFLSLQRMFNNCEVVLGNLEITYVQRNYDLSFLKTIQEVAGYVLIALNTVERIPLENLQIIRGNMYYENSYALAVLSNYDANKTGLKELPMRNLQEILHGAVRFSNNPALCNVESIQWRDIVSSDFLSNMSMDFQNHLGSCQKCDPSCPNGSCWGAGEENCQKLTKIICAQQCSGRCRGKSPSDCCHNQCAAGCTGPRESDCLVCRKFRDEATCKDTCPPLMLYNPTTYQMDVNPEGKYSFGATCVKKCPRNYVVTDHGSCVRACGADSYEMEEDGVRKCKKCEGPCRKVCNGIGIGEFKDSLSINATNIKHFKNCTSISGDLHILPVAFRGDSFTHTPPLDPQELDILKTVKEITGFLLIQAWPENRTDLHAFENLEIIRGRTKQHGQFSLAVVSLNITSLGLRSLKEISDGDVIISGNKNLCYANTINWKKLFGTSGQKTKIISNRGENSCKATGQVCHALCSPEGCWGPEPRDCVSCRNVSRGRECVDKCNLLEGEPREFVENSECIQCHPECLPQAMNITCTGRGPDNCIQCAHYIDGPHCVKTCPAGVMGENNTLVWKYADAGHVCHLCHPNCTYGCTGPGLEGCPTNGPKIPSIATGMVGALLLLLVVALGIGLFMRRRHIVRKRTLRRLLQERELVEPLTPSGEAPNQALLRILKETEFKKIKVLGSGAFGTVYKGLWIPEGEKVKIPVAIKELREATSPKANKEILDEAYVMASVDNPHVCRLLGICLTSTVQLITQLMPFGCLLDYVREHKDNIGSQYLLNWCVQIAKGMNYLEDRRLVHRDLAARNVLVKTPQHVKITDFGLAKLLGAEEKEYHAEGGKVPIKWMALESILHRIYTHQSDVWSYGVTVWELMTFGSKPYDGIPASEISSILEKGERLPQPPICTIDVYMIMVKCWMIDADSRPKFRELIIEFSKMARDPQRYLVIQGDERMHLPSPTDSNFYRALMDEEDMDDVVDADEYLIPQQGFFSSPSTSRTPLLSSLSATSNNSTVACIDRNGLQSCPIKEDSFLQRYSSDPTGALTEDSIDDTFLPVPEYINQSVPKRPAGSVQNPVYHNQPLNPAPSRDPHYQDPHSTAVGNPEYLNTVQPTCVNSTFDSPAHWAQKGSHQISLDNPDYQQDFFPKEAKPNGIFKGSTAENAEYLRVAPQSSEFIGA
ALK tyrosine kinase receptor, sequence (Q9UM73 whole entry, the tested form may be a part): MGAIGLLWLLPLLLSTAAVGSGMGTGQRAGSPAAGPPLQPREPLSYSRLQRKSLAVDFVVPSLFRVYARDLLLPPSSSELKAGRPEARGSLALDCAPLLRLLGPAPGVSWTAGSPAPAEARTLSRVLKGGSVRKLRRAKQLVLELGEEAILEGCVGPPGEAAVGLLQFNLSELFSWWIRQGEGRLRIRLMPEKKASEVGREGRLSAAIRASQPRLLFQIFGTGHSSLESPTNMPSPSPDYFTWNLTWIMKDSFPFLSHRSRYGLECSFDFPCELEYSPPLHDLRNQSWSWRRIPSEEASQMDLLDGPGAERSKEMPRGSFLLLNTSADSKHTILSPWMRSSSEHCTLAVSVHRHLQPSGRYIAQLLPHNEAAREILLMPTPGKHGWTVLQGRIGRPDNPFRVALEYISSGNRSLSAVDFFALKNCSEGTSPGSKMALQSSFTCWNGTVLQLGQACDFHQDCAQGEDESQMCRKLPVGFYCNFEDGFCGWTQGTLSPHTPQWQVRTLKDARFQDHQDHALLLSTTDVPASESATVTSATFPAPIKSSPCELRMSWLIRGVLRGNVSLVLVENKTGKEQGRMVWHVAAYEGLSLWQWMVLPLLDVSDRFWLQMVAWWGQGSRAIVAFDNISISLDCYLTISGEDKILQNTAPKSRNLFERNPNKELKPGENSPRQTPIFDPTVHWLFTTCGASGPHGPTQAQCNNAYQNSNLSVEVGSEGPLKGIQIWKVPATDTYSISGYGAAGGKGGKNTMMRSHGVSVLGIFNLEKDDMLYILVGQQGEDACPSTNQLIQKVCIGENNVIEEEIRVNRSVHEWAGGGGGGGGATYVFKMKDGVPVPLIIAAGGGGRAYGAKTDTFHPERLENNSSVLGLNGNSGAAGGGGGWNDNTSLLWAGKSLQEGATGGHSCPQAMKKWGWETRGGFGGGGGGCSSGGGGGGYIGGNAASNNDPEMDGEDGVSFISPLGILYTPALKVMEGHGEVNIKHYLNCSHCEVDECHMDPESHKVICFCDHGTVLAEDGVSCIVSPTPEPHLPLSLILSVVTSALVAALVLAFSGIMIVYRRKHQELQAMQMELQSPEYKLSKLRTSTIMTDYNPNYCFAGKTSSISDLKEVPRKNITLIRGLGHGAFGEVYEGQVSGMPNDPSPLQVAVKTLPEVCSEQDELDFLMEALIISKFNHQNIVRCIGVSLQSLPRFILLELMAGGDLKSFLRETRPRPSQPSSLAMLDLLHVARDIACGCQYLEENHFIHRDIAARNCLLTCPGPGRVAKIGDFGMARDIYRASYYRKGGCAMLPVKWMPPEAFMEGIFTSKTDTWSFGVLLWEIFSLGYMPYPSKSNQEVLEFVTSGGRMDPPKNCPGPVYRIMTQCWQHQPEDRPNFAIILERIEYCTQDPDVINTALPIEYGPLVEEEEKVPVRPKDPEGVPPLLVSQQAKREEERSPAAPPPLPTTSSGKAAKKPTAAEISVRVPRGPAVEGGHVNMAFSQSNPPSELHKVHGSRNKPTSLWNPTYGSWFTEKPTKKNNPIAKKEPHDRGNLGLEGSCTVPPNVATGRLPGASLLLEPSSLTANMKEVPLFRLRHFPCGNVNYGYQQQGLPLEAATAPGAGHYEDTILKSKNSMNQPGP
Platelet-derived growth factor receptor alpha, sequence (P16234 whole entry, the tested form may be a part): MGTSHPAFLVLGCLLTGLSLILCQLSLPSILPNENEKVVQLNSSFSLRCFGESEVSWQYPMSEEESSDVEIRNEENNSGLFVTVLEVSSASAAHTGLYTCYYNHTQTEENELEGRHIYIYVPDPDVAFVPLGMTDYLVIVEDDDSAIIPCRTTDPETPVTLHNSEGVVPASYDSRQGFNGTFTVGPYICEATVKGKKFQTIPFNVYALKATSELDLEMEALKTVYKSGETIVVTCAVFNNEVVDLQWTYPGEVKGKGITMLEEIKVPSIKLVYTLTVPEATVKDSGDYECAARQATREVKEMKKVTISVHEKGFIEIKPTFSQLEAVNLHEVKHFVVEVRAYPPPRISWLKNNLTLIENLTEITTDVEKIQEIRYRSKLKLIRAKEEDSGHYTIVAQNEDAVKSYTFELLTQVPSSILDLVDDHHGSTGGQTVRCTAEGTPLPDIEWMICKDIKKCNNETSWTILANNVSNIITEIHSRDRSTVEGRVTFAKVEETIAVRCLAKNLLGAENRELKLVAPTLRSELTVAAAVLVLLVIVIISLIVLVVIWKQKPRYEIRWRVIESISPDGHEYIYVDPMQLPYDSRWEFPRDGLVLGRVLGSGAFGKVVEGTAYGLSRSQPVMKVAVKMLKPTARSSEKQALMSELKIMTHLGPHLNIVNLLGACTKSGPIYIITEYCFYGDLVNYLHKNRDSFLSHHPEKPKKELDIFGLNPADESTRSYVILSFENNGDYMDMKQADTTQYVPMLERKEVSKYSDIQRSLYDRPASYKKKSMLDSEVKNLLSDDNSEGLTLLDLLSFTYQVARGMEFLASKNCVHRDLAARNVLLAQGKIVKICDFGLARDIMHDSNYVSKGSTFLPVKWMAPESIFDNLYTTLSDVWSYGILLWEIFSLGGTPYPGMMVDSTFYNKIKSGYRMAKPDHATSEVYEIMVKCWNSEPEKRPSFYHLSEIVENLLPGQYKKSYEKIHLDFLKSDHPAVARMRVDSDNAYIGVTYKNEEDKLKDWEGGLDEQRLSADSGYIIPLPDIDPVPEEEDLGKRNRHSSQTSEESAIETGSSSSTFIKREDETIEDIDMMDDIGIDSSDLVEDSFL
Aurora kinase B, sequence (Q96GD4 whole entry, the tested form may be a part): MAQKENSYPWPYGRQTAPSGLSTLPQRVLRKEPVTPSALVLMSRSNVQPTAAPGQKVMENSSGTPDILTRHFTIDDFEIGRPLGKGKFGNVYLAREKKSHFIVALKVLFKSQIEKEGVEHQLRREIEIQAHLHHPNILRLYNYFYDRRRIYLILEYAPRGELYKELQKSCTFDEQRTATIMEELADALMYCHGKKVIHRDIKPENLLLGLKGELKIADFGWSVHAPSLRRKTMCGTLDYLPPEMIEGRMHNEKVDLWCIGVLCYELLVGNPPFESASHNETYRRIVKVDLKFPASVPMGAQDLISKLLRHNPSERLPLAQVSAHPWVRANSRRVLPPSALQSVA

SMILES | IC50 [1] [nM] | IC50 [2] [nM] | IC50 (Aurora kinase B) [nM] | IC50 [3] [nM] | Activity (MV4-11) | IC50 [4] [nM] | IC50 [5] [nM] | Ratio EC50 [6] | EC50 (BT-474) [nM]
CNc1ncc2c(-c3ccc(N4CCN(C)CC4)nc3)nn(CC3CCCC3)c2n1 | 12 | 190 | 170 | > 10000 | Active | 30 | 990 | – | –
CNc1ncc2c(-c3ccc(N4CCNCC4)cc3)nn(Cc3cn(Cc4ccccc4)nn3)c2n1 | – | – | – | – | – | – | – | <1 | –
Nc1nc(Nc2ccc3c(c2)CC[C@@H](N2CCCC2)CC3)nn1-c1cc2c(nn1)-c1ccccc1CCC2 [BEMCENTINIB] | 2 | 530 | 100 | 3900 | Active | 6 | 20 | – | –
CNc1ncc2c(-c3ccc(N4CCNCC4)nc3)nn(CC3CCCC3)c2n1 | – | – | – | – | – | – | – | 2 | 1640
